Measured values from ChEMBL document CHEMBL3124905, “Isothiocoumarin-3-carboxylic acid derivatives: synthesis, anticancer and antitrypanosomal activity evaluation” (Eur J Med Chem, 2014).

How the values were obtained:
[1] = Growth inhibition of human UACC257 cells after 48 hrs by SRB assay; assay type: functional; settings: UACC-257, 48 h
Method in brief: (§1)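 NCI ~60-cell-line five-dose screen. Cells were preincubated 24-48 h, then given compound at 10-fold dilutions from 10^-4 to 10^-8 M with 48 h continuous exposure. SRB protein stain was read by absorbance at time zero, in untreated control and with drug. GI50 was derived from [(Ti-Tz)/(C-Tz)]x100=50, TGI from Ti=Tz, and LC50 from [(Ti-Tz)/Tz]x100=-50.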

BT-549 = assay: Growth inhibition of human BT549 cells after 48 hrs by SRB assay; assay type: functional; settings: BT-549, 48 h
Method in brief: (§2)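 NCI five-dose assay against the ~60-cell-line panel (nine cancer types). Tenfold dilutions from 10−4 to 10−8 M were used with continuous 48-h exposure and SRB absorbance readout. Percent growth was computed from time-zero, control and treated absorbances. GI50 is the concentration giving 50% lower net protein increase than controls. Values not reached are reported as beyond the tested range.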

IGROV-1 = assay: Growth inhibition of human IGROV1 cells after 48 hrs by SRB assay; assay type: functional; settings: IGROV-1, 48 h; method in brief: as §2
[2] = Growth inhibition of human EKVX cells after 48 hrs by SRB assay; assay type: functional; method in brief: as §2
NCI/ADR-RES = assay: Growth inhibition of human NCI/ADR-RES cells after 48 hrs by SRB assay; assay type: functional; method in brief: as §2
[3] = Growth inhibition of human RXF393 cells after 48 hrs by SRB assay; assay type: functional; settings: RXF 393, 48 h; method in brief: as §2
SK-MEL-5 = assay: Growth inhibition of human SK-MEL-5 cells after 48 hrs by SRB assay; assay type: functional; settings: SK-MEL-5, 48 h; method in brief: as §2
NCI-H460 = assay: Anticancer activity against human NCI-H460 cells assessed as cell growth at 100 uM after 48 hrs by SRB assay; assay type: functional; settings: NCI-H460, 48 h, read-out: Activity
Method in brief: (§3)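 NCI one-dose primary screen on a three-line panel (breast MCF7, lung NCI-H460, CNS SF-268). Cells were inoculated and preincubated 24–48 h, then exposed to a single concentration of 10−4 M for 48 h. The endpoint was sulforhodamine B protein staining, and results are expressed as percent growth relative to untreated control cells. Negative values denote cytotoxicity.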

MCF7 = assay: Anticancer activity against human MCF7 cells assessed as cell growth at 100 uM after 48 hrs by SRB assay; assay type: functional; settings: MCF7, 48 h, read-out: Activity; method in brief: as §3
SF-268 = assay: Anticancer activity against human SF268 cells assessed as cell growth at 100 uM after 48 hrs by SRB assay; assay type: functional; settings: SF-268, 48 h, read-out: Activity; method in brief: as §3
OVCAR-3 [4] = assay: Growth inhibition of human OVCAR3 cells at 10 uM after 48 hrs by SRB assay; values are per cent of control; settings: OVCAR-3, 48 h
[5] = Growth inhibition of human UO31 cells after 48 hrs by SRB assay; assay type: functional; settings: UO-31, 48 h; method in brief: as §1
TK-10 = assay: Growth inhibition of human TK10 cells after 48 hrs by SRB assay; assay type: functional; settings: TK-10, 48 h; method in brief: as §1
[6] = Growth inhibition of human HOP92 cells after 48 hrs by SRB assay; assay type: functional; settings: HOP-92, 48 h; method in brief: as §2
SR = assay: Growth inhibition of human SR cells after 48 hrs by SRB assay; assay type: functional; method in brief: as §1
[7] = system: Trypanosoma brucei brucei; assay: Antitrypanosomal activity against bloodstream form of Trypanosoma brucei brucei strain 90-13 assessed as inhibition of parasite growth at 1 ug/ml after 72 hrs by resazurin reduction test; assay type: functional; settings: strain 90-13, 72 h
Method in brief: (§4)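 Trypanosoma brucei brucei 90-13 bloodstream forms, grown in HMI9 with 10% FCS at 37 °C under 5% CO2. Log-phase parasites were seeded at 10^5 cells/mL with or without inhibitor, with stocks prepared in DMSO. After 72 h, resazurin was added and fluorescence was read at 530/590 nm after a further 4 h. Percent growth inhibition was calculated versus drug-free parasites, with DMSO as control.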

SNB-75 [8] = assay: Growth inhibition of human SNB75 cells at 10 uM after 48 hrs by SRB assay; values are per cent of control; settings: SNB-75, 48 h
NCI-H322M = assay: Growth inhibition of human NCI-H322M cells after 48 hrs by SRB assay; assay type: functional; method in brief: as §2
[9] = system: Trypanosoma brucei brucei; assay: Antitrypanosomal activity against bloodstream form of Trypanosoma brucei brucei strain 90-13 assessed as inhibition of parasite growth at 10 ug/ml after 72 hrs by resazurin reduction test; assay type: functional; settings: strain 90-13, 72 h; method in brief: as §4
[10] = Growth inhibition of human Hs 578T cells after 48 hrs by SRB assay; assay type: functional; method in brief: as §2
CAKI-1 [11] = assay: Growth inhibition of human CAKI-1 cells after 48 hrs by SRB assay; assay type: functional; settings: CAKI-1, 48 h; method in brief: as §2
[12] = Growth inhibition of human SF539 cells at 10 uM after 48 hrs by SRB assay; values are per cent of control; settings: SF-539, 48 h
[13] = Acute toxicity in ip dosed white mouse; assay type: organism-based; settings: in vivo
Method in brief: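 White male mice, 23-25 g, dosed intraperitoneally with compound dissolved in 0.9% NaCl saline plus 1-2 drops Polysorbate 80 (Tween-80). Solutions prepared immediately before use. Doses ranged 100-1000 mg/kg, testing 4 or 5 doses with 6 animals per dose. LD50 derived by the Litchfield-Wilcoxon method.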

SNB-75 [14] = assay: Growth inhibition of human SNB75 cells after 48 hrs by SRB assay; assay type: functional; settings: SNB-75, 48 h; method in brief: as §2
CAKI-1 [15] = assay: Growth inhibition of human CAKI-1 cells at 10 uM after 48 hrs by SRB assay; values are per cent of control; settings: CAKI-1, 48 h
ACHN = assay: Growth inhibition of human ACHN cells after 48 hrs by SRB assay; assay type: functional; method in brief: as §2
A549 = assay: Growth inhibition of human A549/ATCC cells at 10 uM after 48 hrs by SRB assay; values are per cent of control; settings: A549, 48 h
[16] = Growth inhibition of human SF539 cells after 48 hrs by SRB assay; assay type: functional; settings: SF-539, 48 h; method in brief: as §2
[17] = Growth inhibition of human UO31 cells at 10 uM after 48 hrs by SRB assay; values are per cent of control; settings: UO-31, 48 h
OVCAR-3 [18] = assay: Growth inhibition of human OVCAR3 cells after 48 hrs by SRB assay; assay type: functional; settings: OVCAR-3, 48 h; method in brief: as §2
[19] = Growth inhibition of human OVCAR4 cells after 48 hrs by SRB assay; assay type: functional; settings: OVCAR-4, 48 h; method in brief: as §2
Malme-3M = assay: Growth inhibition of human MALME-3M cells after 48 hrs by SRB assay; assay type: functional; method in brief: as §2
U-251 = assay: Growth inhibition of human U251 cells after 48 hrs by SRB assay; assay type: functional; settings: U-251, 48 h; method in brief: as §1
CCRF-CEM = assay: Growth inhibition of human CCRF-CEM cells at 10 uM after 48 hrs by SRB assay; assay type: functional; settings: read-out: GI
Method in brief: (§5)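 NCI one-dose screen across roughly 60 human tumour cell lines. Cells were preincubated 24–48 h, then treated with a single 10−5 M concentration for 48 h. Growth was read with the SRB protein-binding dye and reported as percent growth versus untreated controls. Negative values indicate cell kill.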

[20] = Growth inhibition of human […] cells at 10 uM after 48 hrs by SRB assay; assay type: functional; settings: read-out: GI; method in brief: as §5

With `CC(C)OC(=O)c1cc2ccccc2c(=O)s1` the GI50 [1] was 19.5 µM, the TGI ([1]; read-out: pTGI (converted)) was 66.1 µM and the GI50 (BT-549) was 24.5 µM. The TGI (BT-549; read-out: pTGI (converted)) was 63.1 µM, the GI50 (IGROV-1) was 20.9 µM and the TGI (IGROV-1; read-out: pTGI) was > 100 µM. For the same compound, the GI50 [2] was 19.1 µM, the TGI ([2]; read-out: pTGI (converted)) was 52.5 µM and the GI50 (NCI/ADR-RES) was 26.9 µM. The TGI (NCI/ADR-RES; read-out: pTGI (converted)) was 69.2 µM, the GI50 [3] was 15.1 µM and the TGI ([3]; read-out: pTGI (converted)) was 67.6 µM. For the same compound, the GI50 (SK-MEL-5) was 24.5 µM, the TGI (SK-MEL-5; read-out: pTGI (converted)) was 49 µM and the growth at 100 µM (NCI-H460) was 13%. For the same compound, the growth at 100 µM (MCF7) was 87% and the growth at 100 µM (SF-268) was 69%.

With `COc1ccc2cc(C(=O)Nc3nc(-c4ccccc4)cs3)sc(=O)c2c1OC` the growth percent at 10 µM (OVCAR-3 [4]) was -67%, the GI50 [5] was 1.95 µM and the TGI ([5]; read-out: pTGI (converted)) was 3.09 µM. For the same compound, the GI50 (TK-10) was 2.09 µM, the TGI (TK-10; read-out: pTGI (converted)) was 3.8 µM and the GI50 [6] was 1.29 µM. For the same compound, the TGI ([6]; read-out: pTGI (converted)) was 3.16 µM, the GI50 (SR) was 2.75 µM and the TGI (SR; read-out: pTGI (converted)) was > 100 µM. It also gave an inhibition at 1 µg/mL [7] of 28.6%, a growth percent at 10 µM (SNB-75 [8]) of -43.8% and a GI50 (NCI-H322M; read-out: GI50) of 1.28 µM. It also gave a GI50 (NCI-H322M; read-out: pGI50 (converted)) of 1.29 µM, a TGI (NCI-H322M; read-out: pTGI (converted)) of 5.62 µM and an inhibition at 10 µg/mL [9] of 11.3%. It also gave a GI50 [10] of 2.63 µM, a TGI ([10]; read-out: pTGI (converted)) of 4.37 µM and a GI50 (CAKI-1 [11]) of 0.24 µM. It also gave a TGI (CAKI-1 [11]; read-out: pTGI (converted)) of 1.78 µM, a growth percent at 10 µM [12] of -48% and an LD50 [13] of 515 mg/kg. For the same compound, the GI50 (SNB-75 [14]) was 1.58 µM, the TGI (SNB-75 [14]; read-out: pTGI (converted)) was 3.55 µM and the growth percent at 10 µM (CAKI-1 [15]) was -70.8%. The GI50 (ACHN) was 2.04 µM, the TGI (ACHN; read-out: pTGI (converted)) was > 100 µM and the growth percent at 10 µM (A549) was -50.8%. The GI50 [16] was 1.78 µM, the TGI ([16]; read-out: pTGI (converted)) was 3.63 µM and the growth percent at 10 µM [17] was -65.5%. For the same compound, the GI50 (OVCAR-3 [18]) was 1.91 µM, the TGI (OVCAR-3 [18]; read-out: pTGI (converted)) was 3.72 µM and the GI50 [19] was 1.86 µM. The GI50 (Malme-3M) was 1.95 µM, the TGI (Malme-3M; read-out: pTGI (converted)) was 8.32 µM and the GI50 (U-251) was 2 µM. It also gave a TGI (U-251; read-out: pTGI (converted)) of 4.47 µM.

In the case of `O=C(Nc1ccc(O)cc1)c1cc2ccccc2c(=O)s1`, the inhibition of growth at 10 µM (CCRF-CEM) is reported as -28%, the inhibition of growth at 10 µM [20] is reported as -11% and the growth percent at 10 µM [17] is reported as -62.1%.
